The species entered for one assay is Rattus norvegicus. The experiment in a line: […] effect on [3H]-GABA release from rat cortical synaptosomes at 100 uM (No effect). The format is functional. The note with it: Brain.
Assay [1] concerns the target GABA transporter (Rattus norvegicus) (UniProt P31647+P23978+P31646+P48056). Put plainly: In vitro maximal effect for synaptosomal GABA uptake at 100 uM. In kind it is functional. In outline:
(§1)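 Rat whole brain minus cerebellum was homogenized at 4 °C in 0.32 M sucrose and spun at 1000g for 10 min, then at 27000g for 20 min to give the P₂ synaptosome pellet. Uptake and transaminase were measured together: 100 μM compound with 25 μM [³H]GABA in Krebs-Ringer phosphate buffer, 10 min at room temperature. Reactions were stopped with 1 mM GABA plus 1 mM succinic acid and centrifuged. Supernatant went onto Dowex 50 and tissue radioactivity was counted. Results are given as % of drug-free control.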

The target of assay [2] is 4-aminobutyrate aminotransferase, mitochondrial (Rattus norvegicus) (UniProt P50554). Put plainly: In vitro inhibition of succinate formation in the synaptosomal Gamma-amino-N-butyrate transaminase assay at 100 uM. The format is functional. The procedure, abridged: as §1
Chain of 4-aminobutyrate aminotransferase, mitochondrial (Rattus norvegicus) (P50554 28-500 limits assumed): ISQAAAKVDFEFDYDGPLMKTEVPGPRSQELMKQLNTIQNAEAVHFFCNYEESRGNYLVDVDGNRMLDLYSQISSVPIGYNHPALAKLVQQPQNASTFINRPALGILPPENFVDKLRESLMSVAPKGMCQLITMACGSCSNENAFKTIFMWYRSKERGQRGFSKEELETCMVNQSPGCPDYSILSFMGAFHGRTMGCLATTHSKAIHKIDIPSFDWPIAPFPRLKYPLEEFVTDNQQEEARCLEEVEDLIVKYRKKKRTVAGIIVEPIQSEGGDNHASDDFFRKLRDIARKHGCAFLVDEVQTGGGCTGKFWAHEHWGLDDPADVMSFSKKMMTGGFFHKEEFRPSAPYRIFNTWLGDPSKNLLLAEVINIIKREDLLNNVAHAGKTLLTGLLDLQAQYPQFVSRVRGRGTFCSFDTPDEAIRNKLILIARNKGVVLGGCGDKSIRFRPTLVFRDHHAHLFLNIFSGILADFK
For assay [3], the target named is GABA-A receptor; anion channel. Put plainly: Inhibition of 2 nM [3H]muscimol binding to Gamma-aminobutyric acid (GABA-A) receptor in rat brain crude synaptic membranes. The format is cell membranes, Membrane.

Active and inactive are the calls of the source. The rule behind the calls is not given here.

Chain of GABA transporter (Rattus norvegicus) (P31646 whole entry, looked up): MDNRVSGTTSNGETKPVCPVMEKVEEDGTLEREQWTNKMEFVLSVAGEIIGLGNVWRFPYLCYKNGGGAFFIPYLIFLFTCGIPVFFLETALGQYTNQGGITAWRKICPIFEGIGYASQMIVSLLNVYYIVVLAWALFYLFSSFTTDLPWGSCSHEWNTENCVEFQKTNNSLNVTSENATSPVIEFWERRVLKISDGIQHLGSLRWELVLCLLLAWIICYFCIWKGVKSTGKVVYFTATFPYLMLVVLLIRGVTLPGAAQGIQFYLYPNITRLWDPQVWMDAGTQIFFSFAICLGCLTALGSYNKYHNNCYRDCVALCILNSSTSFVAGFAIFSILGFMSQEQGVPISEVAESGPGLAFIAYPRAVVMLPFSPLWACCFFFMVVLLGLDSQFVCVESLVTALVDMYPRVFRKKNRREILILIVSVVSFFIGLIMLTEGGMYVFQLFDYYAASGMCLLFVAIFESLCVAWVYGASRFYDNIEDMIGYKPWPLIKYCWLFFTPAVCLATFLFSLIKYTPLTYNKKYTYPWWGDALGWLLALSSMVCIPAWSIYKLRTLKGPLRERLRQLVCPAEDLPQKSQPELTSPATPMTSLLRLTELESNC
Chain of GABA transporter (Rattus norvegicus) (P31647 whole entry, looked up): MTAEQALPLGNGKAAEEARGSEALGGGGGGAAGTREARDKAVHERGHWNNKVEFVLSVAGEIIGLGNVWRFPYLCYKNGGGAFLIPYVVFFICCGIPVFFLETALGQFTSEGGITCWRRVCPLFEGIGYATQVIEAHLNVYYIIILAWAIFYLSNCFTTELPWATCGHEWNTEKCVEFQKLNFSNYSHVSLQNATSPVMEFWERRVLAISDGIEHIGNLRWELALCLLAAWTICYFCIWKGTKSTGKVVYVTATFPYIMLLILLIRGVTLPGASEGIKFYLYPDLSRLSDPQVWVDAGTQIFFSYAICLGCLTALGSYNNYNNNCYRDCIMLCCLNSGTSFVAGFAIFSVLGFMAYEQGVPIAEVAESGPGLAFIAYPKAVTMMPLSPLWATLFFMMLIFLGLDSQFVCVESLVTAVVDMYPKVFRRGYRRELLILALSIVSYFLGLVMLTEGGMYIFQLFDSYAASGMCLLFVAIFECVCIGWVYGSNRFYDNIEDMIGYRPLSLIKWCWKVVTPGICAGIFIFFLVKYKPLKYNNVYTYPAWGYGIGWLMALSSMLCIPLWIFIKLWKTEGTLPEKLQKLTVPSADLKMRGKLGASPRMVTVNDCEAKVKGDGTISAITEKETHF
Chain of GABA transporter (Rattus norvegicus) (P48056 whole entry, looked up): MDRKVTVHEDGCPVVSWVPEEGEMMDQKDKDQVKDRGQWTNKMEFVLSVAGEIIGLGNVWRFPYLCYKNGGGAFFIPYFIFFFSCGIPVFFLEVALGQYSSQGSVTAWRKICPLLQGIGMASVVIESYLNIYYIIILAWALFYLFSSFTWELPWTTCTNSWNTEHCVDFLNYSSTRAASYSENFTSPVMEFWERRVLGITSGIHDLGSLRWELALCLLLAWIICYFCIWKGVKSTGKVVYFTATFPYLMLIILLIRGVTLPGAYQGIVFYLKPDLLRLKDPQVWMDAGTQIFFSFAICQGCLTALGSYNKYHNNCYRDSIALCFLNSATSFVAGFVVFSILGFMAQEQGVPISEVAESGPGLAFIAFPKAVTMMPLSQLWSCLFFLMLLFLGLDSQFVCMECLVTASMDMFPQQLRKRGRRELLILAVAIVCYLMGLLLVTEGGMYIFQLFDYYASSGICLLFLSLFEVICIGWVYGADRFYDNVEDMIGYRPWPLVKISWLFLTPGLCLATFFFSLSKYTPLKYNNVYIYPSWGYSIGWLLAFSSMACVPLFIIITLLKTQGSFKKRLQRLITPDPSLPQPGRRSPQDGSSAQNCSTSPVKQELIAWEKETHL

The inhibition is the percentage by which the read-out fell short of the control. Read a high inhibition as strong suppression. For orientation: IC50 means the concentration at which inhibition is half-maximal. Take `CC1=NS(=O)(=O)c2ccc(CN(C)C)cc2N1`: the result in the assay filed under Rattus norvegicus was inactive. The compound also registered an Effect in assay [1] of 30%. The compound further registered an inhibition in assay [2] of 30%. Further, the concentration for half-maximal inhibition (IC50) in assay [3] is over 20 µM.
For the compound `CC1=NS(=O)(=O)c2c(CN)cccc2N1`, in the assay filed under Rattus norvegicus, the result was inactive. In assay [1], this compound registered an Effect of 30%. In assay [2], this compound displayed an inhibition of 30%. Besides, the IC50 in assay [3] was over 20 µM.
Turning to `CN1C(=O)Nc2cccc(CN)c2S1(=O)=O`, the result in the assay filed under Rattus norvegicus was inactive. Also, the Effect in assay [1] came to 30%. The inhibition in assay [2] is 30%. In assay [3], this compound displayed an IC50 of over 20 µM.
`NC(=O)C(=O)O` came in with an inhibition in assay [2] of 60%.
`CN(C)Cc1ccc2c(c1)NC(=O)N(C)S2(=O)=O`: in the assay listed under Rattus norvegicus, the outcome was inactive. Moreover, the Effect in assay [1] is 30%. The compound also returned an inhibition in assay [2] of 30%. Also, in assay [3], the IC50 is over 20 µM.
With `CN1C(=O)Nc2cc(CN)ccc2S1(=O)=O`, in the assay listed under Rattus norvegicus, the outcome was inactive. In assay [1], this compound had an Effect of 30%. For the same compound, the inhibition in assay [2] is 30%. In assay [3], the IC50 is over 20 µM.
As to `CC1=NS(=O)(=O)c2ccc(CN)cc2N1`, the result in the assay filed under Rattus norvegicus was inactive. In addition, the Effect in assay [1] came out at 30%. This compound also gave an inhibition in assay [2] of 30%. Also, the IC50 in assay [3] is over 20 µM.
Regarding `O=C(O)C1CCCNC1` (stereo unspecified), the inhibition in assay [2] came out at 70%.

(Values after ChEMBL document CHEMBL1121999 (J Med Chem, 1982).)
